Assay results reported in ChEMBL document CHEMBL1914331, “N-O chemistry for antibiotics: discovery of N-alkyl-N-(pyridin-2-yl)hydroxylamine scaffolds as selective antibacterial agents using nitroso Diels-Alder and ene chemistry” (J Med Chem, 2011).
Values after ≈ are worked out from the molar mass of the structure shown.

Key:
PC-3 = assay: Cytotoxicity against human PC3 cells; type: cell-based
HeLa = assay: Cytotoxicity against human HeLa cells; type: cell-based
Micrococcus luteus [1] = assay: Antimicrobial activity against Micrococcus luteus ATCC 10240 after 24 hrs by Kirby-Bauer agar diffusion assay; type: functional
Summary of the method: (§1)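 Modified Kirby-Bauer well diffusion. Overnight LB cultures (18–24 h) were standardized in 0.9% saline to 0.5 McFarland and mixed into melted MHII agar at 47–50 °C, giving ~5×10³ CFU/mL. 9 mm wells received 50 µL of 2.0 mM compound in 10:1 MeOH:DMSO. Plates were incubated 24 h at 37 °C, then growth-inhibition zone diameter was measured (mm) by caliper.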

Staphylococcus aureus [2] = assay: Antimicrobial activity against Staphylococcus aureus SG511 after 24 hrs by Kirby-Bauer agar diffusion assay; type: functional; summary of the method: as §1
Enterococcus faecalis [3] = assay: Antimicrobial activity against Enterococcus faecalis ATCC 49532 after 24 hrs by Kirby-Bauer agar diffusion assay; type: functional; summary of the method: as §1
Micrococcus luteus [4] = assay: Antimicrobial activity against Micrococcus luteus ATCC 10240 assessed after 18 hrs by broth microdilution method; type: functional; conditions: ATCC 10240, 18 h
Summary of the method: (§2)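 CLSI broth microdilution in cation-adjusted MHII broth. 20 mM DMSO stocks were diluted to 512 µM, then serially 2-fold, giving final 128–0.0625 µM with 5×10⁵ CFU/mL inoculum. Incubated 18 h at 37 °C. MIC90 was the lowest concentration giving 90% inhibition by visual turbidity versus DMSO wells. Run in triplicate.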

Staphylococcus aureus [5] = assay: Antimicrobial activity against Staphylococcus aureus SG511 assessed after 18 hrs by broth microdilution method; type: functional; conditions: SG511, 18 h; summary of the method: as §2
Enterococcus faecalis [6] = assay: Antimicrobial activity against Enterococcus faecalis ATCC 49532 assessed after 18 hrs by broth microdilution method; type: functional; conditions: ATCC 49532, 18 h; summary of the method: as §2
MCF7 = assay: Cytotoxicity against human MCF7 cells; type: cell-based

SMILES | Activity (PC-3) | Activity (HeLa) | diameter of the inhibition zone (DIZ) (Micrococcus luteus [1]) | diameter of the inhibition zone (DIZ) (Staphylococcus aureus [2]) | diameter of the inhibition zone (DIZ) (Enterococcus faecalis [3]) | MIC90 (Micrococcus luteus [4]) | MIC90 (Staphylococcus aureus [5]) | MIC90 (Enterococcus faecalis [6]) | Activity (MCF7)
CC(=O)ON(Cc1ccccc1)c1ccccn1 | Non-toxic | Non-toxic | 20 mm | 12 mm | 11 mm | 128 µM (≈ 31 µg/mL) | > 128 µM | > 128 µM | Non-toxic
C=C(C)C(C)N(O)c1ccc2ccccc2n1 (racemic) | Non-toxic | Non-toxic | 31 mm | 13 mm | 13 mm | 8 µM (≈ 1.83 µg/mL) | 128 µM (≈ 29.2 µg/mL) | > 128 µM | Non-toxic
ON(Cc1ccccc1)c1ccccn1 | Non-toxic | Non-toxic | 24 mm | 18 mm | 20 mm | 64 µM (≈ 12.8 µg/mL) | 128 µM (≈ 25.6 µg/mL) | > 128 µM | Non-toxic
ON(Cc1ccccc1)c1cccnc1 | Non-toxic | Non-toxic | 15 mm | 16 mm | 0 mm | ≥ 128 µM | > 128 µM | > 128 µM | Non-toxic
C=C(C)C(C)N(O)c1cccc(CC)n1 (racemic) | Non-toxic | Non-toxic | 52 mm | 11 mm | 22 mm | 2 µM (≈ 0.413 µg/mL) | > 128 µM | > 128 µM | Non-toxic
C=C(C)C(C)N(O)c1ccc(Cl)cn1 (racemic) | Non-toxic | Non-toxic | 40 mm | 18 mm | 21 mm | 2 µM (≈ 0.425 µg/mL) | 128 µM (≈ 27.2 µg/mL) | ≥ 128 µM | Non-toxic
C=C(C)C(CCC(C)=O)N(O)c1ccccn1 (racemic) | Non-toxic | Non-toxic | 30 mm | 15 mm | 16 mm | 16 µM (≈ 3.75 µg/mL) | 128 µM (≈ 30 µg/mL) | > 128 µM | Non-toxic
C=C(C)C(C)N(O)c1ccc(Br)cn1 (racemic) | Non-toxic | Non-toxic | 35 mm | 17 mm | 19 mm | 4 µM (≈ 1.03 µg/mL) | > 128 µM | > 128 µM | Non-toxic
CCCN(O)c1ccccn1 | Non-toxic | Non-toxic | 13 mm | 0 mm | 0 mm | > 128 µM | > 128 µM | > 128 µM | Non-toxic
ON(Cc1ccc(C(F)(F)F)cc1)c1ccccn1 | Non-toxic | Non-toxic | 16 mm | 15 mm | 15 mm | 128 µM (≈ 34.3 µg/mL) | > 128 µM | > 128 µM | Non-toxic
C=C(C)C(C)N(O)c1ccccn1 (racemic) | Non-toxic | Non-toxic | 31 mm | 18 mm | 22 mm | 8 µM (≈ 1.43 µg/mL) | 128 µM (≈ 22.8 µg/mL) | > 128 µM | Non-toxic
c1ccc(CNc2ccccn2)cc1 | Non-toxic | Non-toxic | 0 mm | 0 mm | 0 mm | > 128 µM | > 128 µM | > 128 µM | Non-toxic
ON(Cc1ccc(OC(F)(F)F)cc1)c1ccccn1 | Non-toxic | Non-toxic | 17 mm | 14 mm | 15 mm | 128 µM (≈ 36.4 µg/mL) | > 128 µM | > 128 µM | Non-toxic
CN(O)c1ccccn1 | Non-toxic | Non-toxic | 18 mm | 0 mm | 0 mm | ≥ 128 µM | > 128 µM | > 128 µM | Non-toxic
C=C(C)C(C)(C)N(O)c1ccccn1 | Non-toxic | Non-toxic | 33 mm | 15 mm | 18 mm | 4 µM (≈ 0.769 µg/mL) | 128 µM (≈ 24.6 µg/mL) | > 128 µM | Non-toxic
ON(Cc1cccc(Oc2ccccc2)c1)c1ccccn1 | Non-toxic | Non-toxic | 12 mm | 13 mm | 0 mm | > 128 µM | > 128 µM | > 128 µM | Non-toxic
C=C(C)C(C)N(O)c1ccc(Br)c(C)n1 (racemic) | Non-toxic | Non-toxic | 35 mm | 13 mm | 12 mm | 4 µM (≈ 1.08 µg/mL) | > 128 µM | > 128 µM | Non-toxic
CO[C@H]1C=CCC[C@@H]1N(O)c1ccc(Br)cn1 (racemic) | Non-toxic | Non-toxic | 34 mm | 18 mm | 20 mm | 4 µM (≈ 1.2 µg/mL) | ≥ 128 µM | > 128 µM | Non-toxic
COc1ccc(CON(Cc2ccccc2)c2ccccn2)cc1 | Non-toxic | Non-toxic | 0 mm | 0 mm | 0 mm | > 128 µM | > 128 µM | > 128 µM | Non-toxic
ON(Cc1ccccc1)Cc1ccccn1 | Non-toxic | Non-toxic | 0 mm | 0 mm | 0 mm | > 128 µM | > 128 µM | > 128 µM | Non-toxic
C=CCN(O)c1ccccn1 | Non-toxic | Non-toxic | 14 mm | 0 mm | 12 mm | > 128 µM | > 128 µM | > 128 µM | Non-toxic
CCCCCCN(O)c1ccccn1 | Non-toxic | Non-toxic | 15 mm | 17 mm | 16 mm | 128 µM (≈ 24.9 µg/mL) | > 128 µM | > 128 µM | Non-toxic
CO[C@H]1C=CCC[C@@H]1N(OC(C)=O)c1ccc(Br)cn1 (racemic) | Non-toxic | Non-toxic | 22 mm | 0 mm | 0 mm | 32 µM (≈ 10.9 µg/mL) | > 128 µM | > 128 µM | Non-toxic
ON(CCc1ccccc1)c1ccccn1 | Non-toxic | Non-toxic | 16 mm | 0 mm | 15 mm | 128 µM (≈ 27.4 µg/mL) | > 128 µM | > 128 µM | Non-toxic
C=C(C)C(C)N(O)c1cc(C)ccn1 (racemic) | Non-toxic | Non-toxic | 29 mm | 20 mm | 22 mm | 4 µM (≈ 0.769 µg/mL) | 128 µM (≈ 24.6 µg/mL) | > 128 µM | Non-toxic
C=C(C)C(C)N(O)c1cc(C)on1 (racemic) | Non-toxic | Non-toxic | 21 mm | 0 mm | 13 mm | 64 µM (≈ 11.7 µg/mL) | > 128 µM | > 128 µM | Non-toxic
